# Laboratory results: ChEMBL document CHEMBL1144552, “Synthesis and antitumor activities of a series of novel quinoxalinhydrazides” (Bioorg Med Chem, 2007)
# pIC50: −log10 of the molar value. The source made the active and inactive calls. The calls are words filed in the database; no cut-off is given here.
# Test system: LNCaP
# Test: Inhibition of colony formation of human LNCap cells at >=1 uM after 24 hrs
# Assay type: functional, cell-based
# Settings: not given
# How it was run: (§1)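 Cells were plated at 100 cells/well in 6-well plates and allowed to attach. Serial dilutions were added the next day for 24 h exposure. Cells were then washed in PBS and grown in drug-free medium for 8–10 days until colonies formed. Colonies were fixed in 1% glutaraldehyde for 30 min, stained with 2% crystal violet for 30 min, imaged and counted. Means of at least three independent experiments.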
row,SMILES,Activity
1,O=C(NNc1nc2cccc(F)c2n2cccc12)c1cnccn1,Active

# Test system: HCT-116
# Test: Inhibition of colony formation of p53 expressing human HCT116 cells at >=1 uM after 24 hrs
# Assay type: functional, cell-based
# Settings: not given
# How it was run: as §1
row,SMILES,Activity
1,O=C(NNc1nc2cccc(F)c2n2cccc12)c1cnccn1,Active

# Test system: HCT-116
# Test: Inhibition of colony formation of p53 deficient human HCT116 cells at >=1 uM after 24 hrs
# Assay type: functional, cell-based
# Settings: not given
# How it was run: as §1
row,SMILES,Activity
1,O=C(NNc1nc2cccc(F)c2n2cccc12)c1cnccn1,Active

# Test system: HT-29
# Test: Cytotoxicity against human HT29 cells after 72 hrs by MTT assay
# Assay type: cell-based
# Settings: HT-29, 72 h
# How it was run: (§2)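 Monolayer cultures in RPMI 1640 with 10% FBS and 2 mmol/L L-glutamine, 37 °C, 5% CO2, used in exponential growth and checked for mycoplasma by PCR. Cells were seeded in 96-well plates, allowed to attach, then exposed continuously to drug for 72 h. MTT (final 0.5 mg/mL) was added for 4 h at 37 °C, formazan dissolved in DMSO, absorbance read at 570 nm. Triplicate.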
row,SMILES,pIC50
1,O=C(NNc1nc2cccc(F)c2n2cccc12)c1cnccn1,6.52
2,O=C(NNc1nc2ccccc2n2cccc12)c1ccc2cc[nH]c2c1,< 4.70
3,O=C(NNc1nc2cc(F)ccc2n2cccc12)c1ccccc1F,< 4.70
4,NCCC(=O)NNc1nc2ccccc2n2cccc12,< 4.70
5,O=C(NNc1nc2cc(F)ccc2n2cccc12)c1cnccn1,6.05
6,O=C(NNc1nc2ccccc2n2cccc12)C1CSCN1 (centres undefined),4.85
7,O=C(NNc1nc2cc(F)ccc2n2cccc12)c1cccnc1,< 4.70
8,O=C(NNc1nc2cc(F)ccc2n2cccc12)c1cnc2ccccc2n1,4.89
9,O=C(NNc1nc2cc(F)ccc2n2cccc12)c1ccccn1,4.77
10,O=C(NNc1nc2ccccc2n2cccc12)c1c[nH]c2ccccc12,< 4.70
11,O=C(NNc1nc2ccccc2n2cccc12)c1cc2ccccc2[nH]1,< 4.70
12,O=C(NNc1nc2cc(F)ccc2n2cccc12)c1cccs1,< 4.70
13,O=C(NNc1nc2cc(F)ccc2n2cccc12)c1ccco1,< 4.70
14,COc1ccccc1C(=O)NNc1nc2ccccc2n2cccc12,< 4.70

# Test system: HCT-116
# Test: Cytotoxicity against human HCT116 cells expressing p53 gene after 72 hrs by MTT assay
# Assay type: cell-based
# Settings: HCT-116, 72 h
# How it was run: as §2
row,SMILES,pIC50
1,O=C(NNc1nc2cccc(F)c2n2cccc12)c1cnccn1,6.40
2,O=C(NNc1nc2ccccc2n2cccc12)c1ccc2cc[nH]c2c1,< 4.70
3,O=C(NNc1nc2cc(F)ccc2n2cccc12)c1ccccc1F,< 4.70
4,NCCC(=O)NNc1nc2ccccc2n2cccc12,< 4.70
5,O=C(NNc1nc2cc(F)ccc2n2cccc12)c1cnccn1,6.22
6,O=C(NNc1nc2ccccc2n2cccc12)C1CSCN1 (centres undefined),4.82
7,O=C(NNc1nc2cc(F)ccc2n2cccc12)c1cccnc1,< 4.70
8,O=C(NNc1nc2cc(F)ccc2n2cccc12)c1cnc2ccccc2n1,5.10
9,O=C(NNc1nc2cc(F)ccc2n2cccc12)c1ccccn1,< 4.70
10,O=C(NNc1nc2ccccc2n2cccc12)c1c[nH]c2ccccc12,< 4.70
11,O=C(NNc1nc2ccccc2n2cccc12)c1cc2ccccc2[nH]1,< 4.70
12,O=C(NNc1nc2cc(F)ccc2n2cccc12)c1cccs1,< 4.70
13,O=C(NNc1nc2cc(F)ccc2n2cccc12)c1ccco1,< 4.70
14,COc1ccccc1C(=O)NNc1nc2ccccc2n2cccc12,< 4.70

# Test system: LNCaP
# Test: Cytotoxicity against human LNCap cells after 72 hrs by MTT assay
# Assay type: cell-based
# Settings: not given
# How it was run: as §2
row,SMILES,pIC50
1,O=C(NNc1nc2cccc(F)c2n2cccc12)c1cnccn1,6.40
2,O=C(NNc1nc2cc(F)ccc2n2cccc12)c1cnccn1,6.40
3,O=C(NNc1nc2cc(F)ccc2n2cccc12)c1ccccn1,< 4.70

# Test system: HT-29
# Test: Inhibition of colony formation of human HT29 cells at >=1 uM after 24 hrs
# Assay type: functional, cell-based
# Settings: not given
# How it was run: as §1
row,SMILES,Activity
1,O=C(NNc1nc2cccc(F)c2n2cccc12)c1cnccn1,Active

# Test system: MDA-MB-435
# Test: Cytotoxicity against human MDA-MB-435 cells after 72 hrs by MTT assay
# Assay type: cell-based
# Settings: MDA-MB-435, 72 h
# How it was run: as §2
row,SMILES,pIC50
1,O=C(NNc1nc2cccc(F)c2n2cccc12)c1cnccn1,5.52
2,O=C(NNc1nc2ccccc2n2cccc12)c1ccc2cc[nH]c2c1,< 4.70
3,O=C(NNc1nc2cc(F)ccc2n2cccc12)c1ccccc1F,< 4.70
4,NCCC(=O)NNc1nc2ccccc2n2cccc12,< 4.70
5,O=C(NNc1nc2cc(F)ccc2n2cccc12)c1cnccn1,5.40
6,O=C(NNc1nc2ccccc2n2cccc12)C1CSCN1 (centres undefined),< 4.70
7,O=C(NNc1nc2cc(F)ccc2n2cccc12)c1cccnc1,< 4.70
8,O=C(NNc1nc2cc(F)ccc2n2cccc12)c1cnc2ccccc2n1,4.82
9,O=C(NNc1nc2cc(F)ccc2n2cccc12)c1ccccn1,< 4.70
10,O=C(NNc1nc2ccccc2n2cccc12)c1c[nH]c2ccccc12,< 4.70
11,O=C(NNc1nc2ccccc2n2cccc12)c1cc2ccccc2[nH]1,< 4.70
12,O=C(NNc1nc2cc(F)ccc2n2cccc12)c1cccs1,< 4.70
13,O=C(NNc1nc2cc(F)ccc2n2cccc12)c1ccco1,< 4.70
14,COc1ccccc1C(=O)NNc1nc2ccccc2n2cccc12,< 4.70

# Test system: MDA-MB-435
# Test: Inhibition of colony formation of human MDA-MB-435 cells at >=1 uM after 24 hrs
# Assay type: functional, cell-based
# Settings: not given
# How it was run: as §1
row,SMILES,Activity
1,O=C(NNc1nc2cccc(F)c2n2cccc12)c1cnccn1,Active

# Test system: HCT-116
# Test: Cytotoxicity against p53 deficient human HCT116 cells after 72 hrs by MTT assay
# Assay type: cell-based
# Settings: HCT-116, 72 h
# How it was run: as §2
row,SMILES,pIC50
1,O=C(NNc1nc2cccc(F)c2n2cccc12)c1cnccn1,6.52
2,O=C(NNc1nc2ccccc2n2cccc12)c1ccc2cc[nH]c2c1,< 4.70
3,O=C(NNc1nc2cc(F)ccc2n2cccc12)c1ccccc1F,< 4.70
4,NCCC(=O)NNc1nc2ccccc2n2cccc12,< 4.70
5,O=C(NNc1nc2cc(F)ccc2n2cccc12)c1cnccn1,6.05
6,O=C(NNc1nc2ccccc2n2cccc12)C1CSCN1 (centres undefined),5.00
7,O=C(NNc1nc2cc(F)ccc2n2cccc12)c1cccnc1,< 4.70
8,O=C(NNc1nc2cc(F)ccc2n2cccc12)c1cnc2ccccc2n1,4.96
9,O=C(NNc1nc2cc(F)ccc2n2cccc12)c1ccccn1,< 4.70
10,O=C(NNc1nc2ccccc2n2cccc12)c1c[nH]c2ccccc12,< 4.70
11,O=C(NNc1nc2ccccc2n2cccc12)c1cc2ccccc2[nH]1,< 4.70
12,O=C(NNc1nc2cc(F)ccc2n2cccc12)c1cccs1,< 4.70
13,O=C(NNc1nc2cc(F)ccc2n2cccc12)c1ccco1,< 4.70
14,COc1ccccc1C(=O)NNc1nc2ccccc2n2cccc12,< 4.70
